Test results published in ChEMBL document CHEMBL1149910, “2-(6-aryl-3(Z)-hexen-1,5-diynyl)anilines as a new class of potent antitubulin agents” (J Med Chem, 2008).
The source made the active and inactive calls. The calls are words filed in the database; no cut-off is given here.

How the values were obtained:
MDA-MB-231 [1] = experiment: Cell cycle arrest in human MDA-MB-231 cells assessed as accumulation of 2N cells at 3.6 uM after 72 hrs by flow cytometry; format: functional
COLO 205 = experiment: Cytotoxicity against human COLO205 cells; format: functional
How it was run: (§1)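 Tested in the NCI in vitro antitumor screening protocol across a tumor cell line panel. GI₅₀ is the concentration producing a 50% reduction in cell growth.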

MDA-MB-231 [2] = experiment: Cell cycle arrest in human MDA-MB-231 cells assessed as accumulation of 2N cells at 18.0 uM after 72 hrs by flow cytometry; format: functional
MCF7 = experiment: Cytotoxicity against human MCF7 cells; format: functional; how it was run: as §1
MDA-MB-231 [3] = experiment: Cell cycle arrest in human MDA-MB-231 cells assessed as accumulation of 4N cells at 9.0 uM after 72 hrs by flow cytometry; format: functional
[4] = test system: MDA-MB-231 (Homo sapiens); experiment: Induction of apoptosis in human MDA-MB-231 cells assessed as induction of caspase 8 activation at 36 uM after 72 hrs by colorimetric assay relative to control
MDA-MB-231 [5] = experiment: Effect on microtubule depolymerization in human MDA-MB-231 cells at 18 uM after 2 hrs; format: functional, cell-based
How it was run: (§2)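 MDA-MB-231/ATCC cells grown on glass coverslips (1 × 10⁴ cells) for 24 h, then exposed to 3.6, 9, 18, 27 or 36 µM at 37 °C for 2 h. Fixed in 4% paraformaldehyde, permeabilized with Triton X-100, and immunostained for α-tubulin and ninein with DAPI counterstain. Interphase microtubule networks compared with untreated cells by confocal microscopy.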

MDA-MB-231 [6] = experiment: Cell cycle arrest in human MDA-MB-231 cells assessed as accumulation at sub-G1 phase at 27.0 uM after 72 hrs by flow cytometry; format: functional
MDA-MB-231 [7] = experiment: Cell cycle arrest in human MDA-MB-231 cells assessed as accumulation of 4N cells at 27.0 uM after 24 hrs by flow cytometry; format: functional
NCI-H522 = experiment: Cytotoxicity against human NCI-H522 cells; format: functional; how it was run: as §1
LOX IMVI = experiment: Cytotoxicity against human LOXIMVI cells; format: functional; how it was run: as §1
MDA-MB-231 [8] = experiment: Cell cycle arrest in human MDA-MB-231 cells assessed as accumulation of 4N cells at 36.0 uM after 72 hrs by flow cytometry; format: functional
MDA-MB-231 [9] = experiment: Cell cycle arrest in human MDA-MB-231 cells assessed as accumulation of 2N cells at 36.0 uM after 72 hrs by flow cytometry; format: functional
MDA-MB-231 [10] = experiment: Cell cycle arrest in human MDA-MB-231 cells assessed as accumulation at sub-G1 phase at 18.0 uM after 24 hrs by flow cytometry; format: functional
K562 [11] = experiment: Cell cycle arrest in human K562 cells assessed as accumulation at sub-G1 phase at 50 uM after 24 hrs by flow cytometry; format: functional
How it was run: (§3)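 K-562 human leukemia cells were grown in RPMI 1640 with 10% fetal calf serum, glutamine and penicillin/streptomycin at 37 °C in 5% CO₂. Cells were exposed to compound at 50 µM for 24 h, then pelleted and PBS-washed. They were fixed in ice-cold ethanol for 30 min, treated with 1 mg/mL RNase A at 37 °C for 30 min, and stained with propidium iodide and Triton X-100 for 30 min at room temperature in the dark. Per-phase and sub-G1 percentages came from flow cytometry gating.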

MDA-MB-231 [12] = experiment: Cell cycle arrest in human MDA-MB-231 cells assessed as accumulation at sub-G1 phase at 3.6 uM after 24 hrs by flow cytometry; format: functional
MDA-MB-231 [13] = experiment: Cell cycle arrest in human MDA-MB-231 cells assessed as accumulation at sub-G1 phase at 36.0 uM after 72 hrs by flow cytometry; format: functional
MDA-MB-231 [14] = experiment: Cell cycle arrest in human MDA-MB-231 cells assessed as accumulation of >4N cells at 9.0 uM after 72 hrs by flow cytometry; format: functional
How it was run: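 MDA-MB-231/ATCC cells were grown in DMEM with 10% fetal bovine serum, […], 1% nonessential amino acids, penicillin and streptomycin at 37 °C in 5% CO₂. They were exposed to 3.6, 9.0, 18, 27 or 36 µM for 24 or 72 h, with colchicine as control. DNA content was then read by flow cytometry, and […] cells were scored.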

HOP-62 = experiment: Cytotoxicity against human HOP62 cells; format: functional; how it was run: as §1
MDA-MB-231 [15] = experiment: Effect on microtubule depolymerization in human MDA-MB-231 cells assessed as disorganized microtubule cytoskeleton at 9 uM after 2 hrs relative to control; format: functional, cell-based; how it was run: as §2
RXF 393 = experiment: Cytotoxicity against human RXF393 cells; format: functional; how it was run: as §1
NCI-H23 = experiment: Cytotoxicity against human NCI-H23 cells; format: functional; how it was run: as §1
MDA-MB-231 [16] = experiment: Cell cycle arrest in human MDA-MB-231 cells assessed as accumulation at sub-G1 phase at 27.0 uM after 24 hrs by flow cytometry; format: functional
K562 [17] = experiment: Cytotoxicity against human K562 cells; format: functional; how it was run: as §1
MDA-MB-231 [18] = experiment: Cytotoxicity against human MDA-MB-231 cells; format: functional; how it was run: as §1
MDA-MB-231 [19] = experiment: Cell cycle arrest in human MDA-MB-231 cells assessed as accumulation at sub-G1 phase at 18.0 uM after 72 hrs by flow cytometry; format: functional
MDA-MB-231 [20] = experiment: Cell cycle arrest in human MDA-MB-231 cells assessed as accumulation of 2N cells at 9.0 uM after 72 hrs by flow cytometry; format: functional
K562 [21] = experiment: Cell cycle arrest in human K562 cells assessed as accumulation at S phase at 50 uM after 24 hrs by flow cytometry; format: functional; how it was run: as §3
[22] = test system: MDA-MB-231 (Homo sapiens); experiment: Induction of apoptosis in human MDA-MB-231 cells assessed as induction of caspase 9 activation at 36 uM after 72 hrs by colorimetric assay relative to control
MDA-MB-231 [23] = experiment: Cell cycle arrest in human MDA-MB-231 cells assessed as accumulation of 2N cells at 27.0 uM after 24 hrs by flow cytometry; format: functional
MDA-MB-231 [24] = experiment: Cell cycle arrest in human MDA-MB-231 cells assessed as accumulation of >4N cells at 27.0 uM after 72 hrs by flow cytometry; format: functional
MDA-MB-231 [25] = experiment: Cell cycle arrest in human MDA-MB-231 cells assessed as accumulation of 2N cells at 3.6 uM after 24 hrs by flow cytometry; format: functional
MDA-MB-231 [26] = experiment: Cell cycle arrest in human MDA-MB-231 cells assessed as accumulation of >4N cells at 18.0 uM after 24 hrs by flow cytometry; format: functional
M14 = experiment: Cytotoxicity against human M14 cells; format: functional; how it was run: as §1
UACC-257 = experiment: Cytotoxicity against human UACC257 cells; format: functional; how it was run: as §1
[27] = read-out: LC50 (the source's name)

Structure (SMILES): Nc1ccccc1C#C/C=C\C#Cc1ccccc1C(F)(F)F
- Activity (MDA-MB-231 [1]): 23.3%
- GI50 (COLO 205): 1.17 µM
- TGI (COLO 205): 13.8 µM
- CC50 (COLO 205; [27]): > 100 µM
- Activity (MDA-MB-231 [2]): 7.1%
- GI50 (MCF7): 0.681 µM
- TGI (MCF7): > 100 µM
- CC50 (MCF7; [27]): > 100 µM
- Activity (MDA-MB-231 [3]): 21.3%
- fold change (FC) [4]: 4
- Activity (MDA-MB-231 [5]): Active
- Activity (MDA-MB-231 [6]): 65.4%
- Activity (MDA-MB-231 [7]): 30.7%
- GI50 (NCI-H522): 0.597 µM
- TGI (NCI-H522): 12.2 µM
- CC50 (NCI-H522; [27]): 51.2 µM
- GI50 (LOX IMVI): 0.499 µM
- TGI (LOX IMVI): 10.5 µM
- CC50 (LOX IMVI; [27]): 46.2 µM
- Activity (MDA-MB-231 [8]): 14.5%
- Activity (MDA-MB-231 [9]): 6.5%
- Activity (MDA-MB-231 [10]): 23.5%
- Activity (K562 [11]): 19.4%
- Activity (MDA-MB-231 [12]): 23.6%
- Activity (MDA-MB-231 [13]): 69.3%
- Activity (MDA-MB-231 [14]): 18%
- GI50 (HOP-62): 0.77 µM
- TGI (HOP-62): 26.1 µM
- CC50 (HOP-62; [27]): 69.5 µM
- Activity (MDA-MB-231 [15]): Active
- GI50 (RXF 393): 0.808 µM
- TGI (RXF 393): 4.62 µM
- CC50 (RXF 393; [27]): 30.5 µM
- GI50 (NCI-H23): 0.273 µM
- TGI (NCI-H23): 1.89 µM
- CC50 (NCI-H23; [27]): 47.8 µM
- Activity (MDA-MB-231 [16]): 24.7%
- GI50 (K562 [17]): 1 µM
- GI50 (MDA-MB-231 [18]): 0.398 µM
- Activity (MDA-MB-231 [19]): 62.5%
- Activity (MDA-MB-231 [20]): 6.8%
- Activity (K562 [21]): 19.3%
- fold change (FC) [22]: 3.9
- Activity (MDA-MB-231 [23]): 9.3%
- Activity (MDA-MB-231 [24]): 12.8%
- Activity (MDA-MB-231 [25]): 9.5%
- Activity (MDA-MB-231 [26]): 35.1%
- GI50 (M14): 0.372 µM
- TGI (M14): 13.2 µM
- CC50 (M14; [27]): 49.4 µM
- GI50 (UACC-257): 0.536 µM
- TGI (UACC-257): 23.7 µM
- CC50 (UACC-257; [27]): 58.4 µM
